# Compounds with a hit are over-represented: about 3.5% of the library has one in this group of screens.
# FN deposit inh: fibronectin deposition inhibition; AH1F fibroblasts, Alexa488-fibronectin deposition fluorescence, overnight; inhibition, % at 12.6 µM; 350,000 tested, 0.086% active; AID 743247;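 active = mean inhibition across replicates of 30% or more, regardless of how many single replicates reach that level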;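 note: positive control wells lacked labelled fibronectin entirely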
#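 Assay system: AH1F fibroblasts / Quantity: 10000 cells per well / Medium: DMEM plus 2% serum, read in PBS / Reagent: labelled fibronectin 24 nM / Dosing: single dose, pinned / Times: 1 h cell attachment, overnight exposure to compound and label / Signal: fluorescence, ex 485 nm, em 525 nm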
# PglD inh: inhibitors of Campylobacter jejuni PglD acetyltransferase; purified PglD enzyme, DTNB colorimetric CoA detection; inhibition, % at 12.5 µM; 360,000 tested, 0.098% active; AID 602405; in the data active = inhibition above about 16%, passing the limit was not always enough
# DENV2 CPE rescue: protects cells from dengue virus 2 cytopathic effect. 350,000 tested, 1.7% active. AID 651640. CPE inhibition, % at 9.99 µM. DENV2-infected cells, cytopathic effect rescue, plate reader; in the data active = CPE inhibition above about 20%, passing the limit was not always enough; tested in BHK-21 cells;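 note: 0% = median of neutral control wells and 100% = median of positive control wells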
# PGC1a acetyl inh: PGC1a acetylation modulation, inhibitor mode | inhibition, % at 15.6 µM | 350,000 tested, 0.17% active | U2OS PGC1a acetylation, AlphaScreen anti-acetyl-lysine; with virally co-expressed GCN5 acetyltransferase | AID 651687;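 active = every replicate shows inhibition of at least 40%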;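 note: 0% = neutral control wells and 100% = positive control wells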
# Env fusion inh: inhibitors of HIV Env-mediated cell fusion. HeLa-JRFL Env/CEM21 cell fusion, luciferase. inhibition, % at 12.3 µM. 360,000 tested, 1.1% active;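 active = mean replicate inhibition score of at least 50 and every replicate individually at or above 50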;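 note: 0% = plate neutral controls and 100% = maraviroc near 300 nM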
# Ecoli rRNA inh: inhibits bacterial ribosomal RNA function over humanized ribosomes | GFP signal change (wild-type ribosome), % (test concentration not listed) | 350,000 tested, 1.6% active | AID 720706 | E. coli WT GFP vs humanized-ribosome RFP mutants, fluorescence, 24 h; hits give low values; DMSO median 0, no signal -100;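 active = significant combined selectivity score with lowered wild-type GFP, culture density cut under 30%, mutant RFP and density less affected; inactive = any of these conditions unmet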
# Active calls of the source: *; ? = inconclusive; nt = no result given; [ ] = another dose, or the depositor's remark.
SMILES,FN deposit inh,PglD inh,DENV2 CPE rescue,PGC1a acetyl inh,Env fusion inh,Ecoli rRNA inh
CCCCCCCCCn1ccc(=N)cc1,3.9,1.2,-18.2,-17.9,79.2*,-46.1
CN1c2ccc(Br)cc2[C@H]2[C@H](CCN2C(=O)C2CCC2)[C@H]1CO,-4.5,nt,105.0*,1.9,nt,-12.8
COc1cccc(-c2ccc3c(c2)[C@H]2[C@H](CCN2S(=O)(=O)c2cn(C)cn2)[C@@H](CO)N3)c1,1.4,8.1,98.4*,-20.8,nt,-2.5
CCOC(=O)Cn1c(S(=O)(=O)Cc2cccc(F)c2)nc(-c2ccccc2)c1-c1ccccc1,9.6,-2.2,nt,-17.2,87.0*,nt
CO[C@@H]1CN(C)C(=O)c2ccc(NC(=O)c3nc4ccccc4s3)cc2OC[C@H](C)N(Cc2cncnc2)C[C@@H]1C,-2.5,-2.8,3.1,6.3,nt,-6.7
Cc1ccc(O)c(CNc2cccc(C)n2)c1,3.6,3.6,6.1,-2.0,10.8,-0.8
C/C=C(/C)C(=O)Nc1cccc(C2=NOC3(C2)C[C@H](C(N)=O)N(C(=O)c2ccccc2)C3)c1 (stereo partly drawn),3.7,2.6,15.4,-1.6,29.8,2.7
COc1ccc(S(=O)(=O)N[C@@H]2C=C[C@H](CC(=O)NCCc3ccccc3)O[C@@H]2CO)cc1,nt,-2.4,-0.7,-0.9,-16.8[16.7 µM],-5.2
COCCCn1c(C(=O)N2CCOCC2)cc2c(=O)n3cccc(C)c3nc21,-2.7,-1.0,-1.1,nt,4.2,6.1
O=C(O)c1ccc(N/N=C/c2ccc(-c3cc(Cl)ccc3Cl)o2)cc1,3.0,-8.9,-5.3,12.8,-84.5,-5.7
NC(=O)Cn1c(S(=O)(=O)Cc2ccccc2)nc2ccccc21,-28.2,-2.8,nt,0.5,-46.6,nt
O=C([C@@H]1[C@@H](CO)[C@@H]2Cn3c(ccc(C4=CCCC4)c3=O)[C@H]1N2C(=O)c1ccncc1)N1CCOCC1,nt,1.0,-2.3,nt,2.7[16.7 µM],2.0
COc1ccccc1NC(=O)N1CCCCN2[C@@H](CO)[C@@H](c3ccc(-c4ccccc4)cc3)[C@@H]2C1,nt,-0.2,-4.4,-26.8,nt,nt
COc1ccc(NC(=O)N(C)C[C@@H]2Oc3c(NC(=O)Nc4ccc(F)cc4)cccc3C(=O)N([C@H](C)CO)C[C@H]2C)cc1,nt,-2.2,-14.2,-3.6,-7.8[16.7 µM],3.0
CCC/C=C/c1ccc(CN2C(C(C)C)C(=O)N(Cc3cn(CC4CCCCC4)nn3)CCS2(=O)=O)cc1 (stereo not drawn),-2.2,-7.0,-8.7,-10.5,68.2*,-2.7
Cc1ccc(CNC(=O)CSc2nnc3n2CCCCC3)cc1,7.9,-0.7,-2.8,6.5,nt,nt
COc1ccc(S(=O)(=O)Nc2ccc3c(c2)CC(=O)N([C@@H](C)CO)C[C@H](C)[C@H](CN(C)C(=O)Nc2ccc4c(c2)OCO4)O3)cc1,nt,-0.3,-11.9,0.3,3.0[16.7 µM],3.5
O=C(CCCSc1nc2ccccc2s1)NCc1ccc2c(c1)OCO2,-12.2,nt,-2.3,nt,30.7,-27.5*
CO[C@@H]1CN(C)C(=O)c2ccc(NC(=O)C3CCC3)cc2OC[C@H](C)N(Cc2nccs2)C[C@H]1C,-9.0,-1.5,26.6*,nt,nt,-5.7
C[C@@H]1CN([C@@H](C)CO)S(=O)(=O)c2ccc(C3=CCCCC3)cc2O[C@H]1CN(C)Cc1ccccc1,-2.7,nt,nt,37.2,34.1[16.7 µM],3.1
CCOc1ccc(-n2c(=S)sc3c(=O)[nH]c(SCC(=O)C(C)(C)C)nc32)cc1,-5.0,-2.9,-1.5,-6.0,23.0,-28.9*
CC(=O)N1[C@H](CNC(=O)C2CC2)[C@H](c2ccc(-c3cccc(F)c3)cc2)[C@@H]1CO,10.6,0.5,28.4*,-13.9,nt,-4.0
C[C@@H]1CN([C@H](C)CO)C(=O)c2cc(NS(=O)(=O)c3ccc(Cl)cc3)ccc2O[C@H]1CN(C)CC1CC1,-1.4,1.7,-7.3,3.3,-11.7[16.7 µM],-1.8
Cn1cnc(S(=O)(=O)N[C@@H]2CC[C@H](CC(=O)NCC3CCCCC3)O[C@@H]2CO)c1,-2.1,-2.0,83.9*,2.3,nt,-1.0
O=C(c1cnccn1)N1CC(=O)N2[C@@H](CO)[C@H](c3ccc(C#CC4CCCC4)cc3)[C@@H]2C1,13.3,nt,-10.4,1.5,nt,6.8
SMILES,FN deposit inh,PglD inh,DENV2 CPE rescue,PGC1a acetyl inh,Env fusion inh,Ecoli rRNA inh
Cc1ccc(Cl)cc1N1CCN(CC(O)COC(C)C)CC1 (stereo not drawn),5.2,nt,32.6*,-2.9,29.8,-15.1
CCOc1ccc(NCc2nnc(SCc3ccccc3Cl)n2-c2ccccc2)cc1,-8.6,-7.8,nt,nt,82.1*,nt
COc1ccc2c3c(n(C)c2c1)[C@@H](CO)N(CC1CC1)CC31CN(C(=O)CC2CC2)C1,2.5,nt,20.8*,-3.1,nt,-1.2
O=C(Cc1ccccc1)N[C@@H]1C=C[C@H](CC(=O)N2CCCCC2)O[C@@H]1CO,7.1,4.7,-4.2,9.8,56.8*[16.7 µM],1.9
CC(C)NC(=O)Nc1ccc2c(c1)C(=O)N([C@@H](C)CO)C[C@H](C)[C@H](CN(C)C)OCCCC[C@H](C)O2,5.1,2.0,-1.8,1.7,-8.1[16.7 µM],0.8
CCCC#Cc1cnc2c(c1)C(=O)N([C@H](C)CO)C[C@@H](C)[C@@H](CN(C)C(=O)NC1CCCC1)O2,6.2,3.5,45.3*,8.2,12.9[16.7 µM],6.5
O=C(CSCC(=O)Nc1cccc2ccccc12)Nc1cccc2ccccc12,-9.9,2.4,1.9,-2.6,71.3*,3.1
O=C(N/N=C/c1cccc(Oc2ccccc2)c1)c1ccncc1,-3.6,nt,?,7.8,15.4,-21.3*
COc1ccc(N(CC(=O)NC2CCCCC2)C(=O)CNC(=O)c2cccs2)cc1,3.3,-2.4,-6.9,-4.4,-1.6,-0.9
COc1ccc(C(=O)NN2C(=S)N(c3ccc(OC)cc3)C(=O)C2CC(N)=O)cc1 (stereo not drawn),1.2,nt,8.8,nt,5.7,11.7
O=S1(=O)CC(N2CCN(Cc3ccccc3F)CC2)CN1Cc1cn(Cc2cccc(Cl)c2)nn1 (stereo not drawn),3.7,nt,-2.4,nt,-3.6,-24.2*
C=C(Br)Cn1cnc2ccccc21,0.1,nt,4.4,4.9,11.8,-2.2
C[C@@H]1CN([C@@H](C)CO)C(=O)c2cc(NS(=O)(=O)c3cccs3)ccc2O[C@H]1CN(C)CC1CC1,-15.5,0.7,-16.7,-3.4,-27.2[16.7 µM],1.6
COc1cc(/C=C/C(=O)OCC(=O)NCCc2ccccc2)cc(OC)c1OC,4.5,nt,0.8,nt,28.2,-22.0
COc1ccc(NC(=O)c2oc3ccccc3c2NC(=O)C2CCCO2)cc1OC (stereo not drawn),nt,-5.0,nt,-1.3,4.2,-36.8*
O=C(N[C@H]1CC[C@@H](CCNC(=O)C2CCCCC2)O[C@@H]1CO)c1ccncc1,-9.7,-0.9,23.6*,-1.3,-2.9[16.7 µM],2.6

# Source: PubChem (Broad Institute)
